This is a sample that favours compounds with a hit; in the whole collection about 4.1% have one here.
NS3 helicase inh: HCV NS3 helicase inhibition; NS3 helicase DNA unwinding, Cy5 molecular beacon fluorescence; inhibition, % at 10.9 µM; 290,000 compounds, 0.56% hits;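 active = inhibition above the mean of all tested compounds plus 3 SD, set per campaign, cut at about 35% in these data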
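test system = hepatitis C virus NS3 helicase domain fragment enzyme | reagent = annealed dual-labelled DNA beacon duplex, ATP-started | times = 1 h at 25 °C | detection = Cy5 fluorescence, 0 and 60 min reads | read-out basis = percent inhibition from t60/t0 fluorescence ratio | control set = DMSO and thioflavine S | replication = one well per compound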
FID counter: displaces DNA intercalator in HCV helicase counter-screen | inhibition, % at 7.9 µM | AID 1845 | 290,000 compounds, 0.17% hits | DNA fluorescent intercalator displacement, fluorescence; in the data active = inhibition above about 37%;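 note: higher means more ethidium bromide displaced from hairpin DNA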
T cruzi repl: T. cruzi replication inhibition; T. cruzi beta-gal in NIH3T3, luminescence, 90 h; 300,000 compounds, 1.4% hits; inhibition, % (test concentration not listed);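 active = mean inhibition across valid replicates above about 55%, limit read from the data; inconclusive = mean below that limit but half or more replicates reach it; inactive = mean below it, under half of replicates reach it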;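 note: signal also drops with host cell toxicity which is not excluded here; higher percent means less beta-gal luminescence so fewer parasites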
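compound dosing = single 50 nL compound addition per well in DMSO | material = NIH/3T3 host cells with β-galactosidase reporter T. cruzi | input = 5,000 host fibroblasts per well | timing = ≥90 h infection period, 3 h prior cell attachment | read-out basis = percent inhibition of parasite-derived β-gal signal | detection = GalScreen β-gal luminescence, detergent lysis, 60 min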
MEKK2mut PB1 HTS: signal of MEK5 binding to mutant human MEKK2 PB1 domain; AID 1530; percent response, % at 10 µM; 290,000 compounds, 0.35% hits; bead flow cytometry, Alexa488-MEK5 binding to MEKK2 mutant; in the data active = percent response above about 24%, passing the limit was not always enough
MEKK2wt PB1 HTS: raises or lowers MEK5 binding to wildtype human MEKK2 PB1 domain | Q9Y2U5 | bead flow cytometry, Alexa488-MEK5 binding to MEKK2 WT; actives lie on both sides | binding response (% of control), % at 10 µM | 290,000 compounds, 1.1% hits | AID 1531; in the data active = binding response below about 67% or above about 130%; inconclusive = no clear call, values can overlap the other calls; inactive = in between
MEKK3 PB1 HTS: raises or lowers MEK5 binding to the human MEKK3 PB1 domain. binding response (% of control), % at 10 µM. bead-based flow cytometry, Alexa488-MEK5 binding to MEKK3; actives lie on both sides; 0 = blocked by unlabeled MEK5, 100 = vehicle. Q99759. 290,000 compounds, 1.4% hits;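 active = binding response more than 3 SD above or below the average of its plate-row segment, actives on both sides; inconclusive = wells at one plate position flagged as instrument error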;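 note: Alexa488 bead fluorescence after subtracting the streptavidin-only scavenger bead signal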
Target sequence (Q99759 whole entry, looked up, the tested form may be a part): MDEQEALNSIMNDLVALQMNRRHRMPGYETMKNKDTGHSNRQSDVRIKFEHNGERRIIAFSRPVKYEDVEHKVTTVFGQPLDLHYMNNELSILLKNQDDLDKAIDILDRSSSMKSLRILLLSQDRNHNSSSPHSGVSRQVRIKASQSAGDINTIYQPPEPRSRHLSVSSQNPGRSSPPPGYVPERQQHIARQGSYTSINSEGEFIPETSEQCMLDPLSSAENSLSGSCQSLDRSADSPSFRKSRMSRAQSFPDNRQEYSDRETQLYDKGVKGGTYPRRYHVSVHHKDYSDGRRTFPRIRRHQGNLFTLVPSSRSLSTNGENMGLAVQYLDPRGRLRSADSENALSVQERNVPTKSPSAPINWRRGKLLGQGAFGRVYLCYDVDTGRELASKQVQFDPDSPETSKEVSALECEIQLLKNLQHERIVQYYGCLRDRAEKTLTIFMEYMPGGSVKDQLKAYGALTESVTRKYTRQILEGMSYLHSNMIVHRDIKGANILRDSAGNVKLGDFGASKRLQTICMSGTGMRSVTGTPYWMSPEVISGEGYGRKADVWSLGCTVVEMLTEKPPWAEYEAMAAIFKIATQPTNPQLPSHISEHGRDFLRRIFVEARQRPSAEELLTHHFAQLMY
MEKK2wt confirm: raises or lowers MEK5 binding to wildtype human MEKK2, retest | AID 1892 | binding response (% of control), % at 10 µM | bead flow cytometry, Alexa488-MEK5 binding to MEKK2 WT; actives lie on both sides | shares compounds with MEKK3 PB1 HTS | 5,900 compounds, 2.4% hits; in the data active = binding response below about 16% or above about 210%; inactive = in between
MEKK2mut-MEK5: signal of MEK5 binding to mutant human MEKK2, retest; shares compounds with MEKK3 PB1 HTS; bead flow cytometry, Alexa488-MEK5 binding to MEKK2 mutant; percent response, % at 10 µM; 5,900 compounds, 2% hits; AID 1893; in the data active = percent response mostly above about 71%, no sharp cut-off; inactive = mostly below about 38%;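 note: higher means compound restores mutant binding toward wildtype level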
MEKK3 confirm: MEKK3-MEK5 PB1 inhibition, single concentration confirmation; shares compounds with MEKK3 PB1 HTS; bead flow cytometry, Alexa488-MEK5 binding to MEKK3; active compounds read low; 5,900 compounds, 1.8% hits; binding response (% of control), % at 10 µM;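 active = binding response below 72% of control, or above a set upper limit, though filed actives all read lower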;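 note: lower values mean stronger disruption of MEK5 binding to MEKK3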
Large screens that a line does not name were inactive (follow-up assays come after a bar, where shown); [ ] = another dose, or the depositor's remark.

Cc1ccccc1CC1(CO)CCCN(Cc2ccc(C#CC(C)(C)O)cc2)C1 (stereo unspecified)	none
Cc1cccc(N(C)S(=O)(=O)c2ccc3c(c2)C(C)(C)C(=O)N3C)c1	none
O=C(c1cc(COc2c(F)cccc2F)on1)N1CCC(c2ccccc2Cl)C1 (stereo unspecified)	MEKK3 PB1 HTS 49[inhibitor] | MEKK2wt confirm inactive | MEKK2mut-MEK5 inactive | MEKK3 confirm inactive
O=C(CC1C(=O)NCCN1Cc1cccc(C(F)(F)F)c1)NC1CCCCCC1 (stereo unspecified)	none
CCOC(=O)Cc1csc(NC(=O)COc2ccc(OC)cc2)n1	none
COc1ccc(S(=O)(=O)NC(C)C)cc1C(=O)N1CCOCC1	MEKK2wt PB1 HTS -2.0[inhibitor] | MEKK2wt confirm inactive | MEKK2mut-MEK5 inactive | MEKK3 confirm inactive
O=C(Nc1nc2ccccc2n1CCN1CCOCC1)c1ccccc1	none
Cc1ccc(S(=O)(=O)N2CCN(CC(=O)N/N=C/c3ccco3)CC2)cc1	none
CC1CCC(C(C)C)C(OCC(O)CNC(C)c2ccccc2)C1 (stereo unspecified)	none
CCc1ccc(-c2cc(C)no2)cc1S(=O)(=O)NCCc1ccc(OC)c(OC)c1	none
COC(=O)CCC(=O)Nc1ccc(C)cc1OC(=O)CCC(=O)OC	MEKK2mut PB1 HTS 28.0 | MEKK2wt confirm inactive | MEKK2mut-MEK5 inactive | MEKK3 confirm inactive
COCCn1c(SCc2ccc(OC)c(F)c2)nc2ccccc2c1=O	T cruzi repl 75.1, MEKK3 PB1 HTS 156.0 | MEKK2wt confirm inactive | MEKK2mut-MEK5 inactive | MEKK3 confirm inactive
CCc1ccccc1Oc1ccc(S(=O)(=O)N2CCN(C)CC2)cn1	none (no result: NS3 helicase inh, FID counter, MEKK2mut PB1 HTS, MEKK2wt PB1 HTS, MEKK3 PB1 HTS)
Cc1nn(-c2ccccc2)c(Cl)c1CN(C(=O)CCl)c1ccc(Cl)cc1	MEKK3 PB1 HTS 145 | MEKK2wt confirm inactive | MEKK2mut-MEK5 inactive | MEKK3 confirm inactive
O=C(NC1(C(F)(F)F)NC(=O)N(c2ccc(F)cc2)C1=O)c1cccs1 (stereo unspecified)	MEKK3 PB1 HTS 158.0 | MEKK2wt confirm inactive | MEKK2mut-MEK5 inactive | MEKK3 confirm inactive
O=C(COC(=O)C1CCCCC1)Nc1ccc(N2CCCCC2)cc1	MEKK2mut PB1 HTS 47, MEKK2wt PB1 HTS 150 | MEKK2wt confirm inactive | MEKK2mut-MEK5 inactive | MEKK3 confirm inactive
CCOc1ccc(/C(O)=C2\C(=O)C(=O)N(c3cc(C)on3)C2c2ccccc2OC)cc1 (stereo unspecified)	MEKK2wt PB1 HTS 2.0[inhibitor], MEKK3 PB1 HTS 2.0[inhibitor] | MEKK2wt confirm inactive | MEKK2mut-MEK5 inactive | MEKK3 confirm inactive
COc1ccc(/C=C2\N=C(C)N(c3ccc4ccccc4c3)C2=O)cc1OC	MEKK3 PB1 HTS 208.0 | MEKK2wt confirm inactive | MEKK2mut-MEK5 inactive | MEKK3 confirm inactive
O=C(NC(=S)N1CCN(c2ccc(C(F)(F)F)cc2[N+](=O)[O-])CC1)c1cccs1	none
O=C(OCCNc1nc(-c2ccccc2)nc2ccccc12)c1ccncc1	MEKK3 PB1 HTS 146 | MEKK2wt confirm inactive | MEKK2mut-MEK5 inactive | MEKK3 confirm inactive
O=C(CN(C(=O)c1csnn1)c1ccc(Cl)cc1)NCCc1ccccc1	none
CCOC(=O)Cc1csc(NC(=O)COc2ccc(N(C)S(=O)(=O)c3ccc(C)cc3)cc2)n1	MEKK3 PB1 HTS 128 | MEKK2wt confirm inactive | MEKK2mut-MEK5 inactive | MEKK3 confirm inactive
CCCCOP(=O)(OCCCC)C(Nc1ccccc1)c1ccc2c(c1)OCO2 (stereo unspecified)	MEKK3 PB1 HTS 144.0 | MEKK2wt confirm inactive | MEKK2mut-MEK5 inactive | MEKK3 confirm inactive
CCCc1nc2c(sc3nc4c(cc32)COC(C)(C)C4)c(=O)n1CCN(CC)CC	none
